Measurements: ChEMBL document CHEMBL2146441, “2,6-Disubstituted imidazo[2,1-b][1,3,4]thiadiazoles: search for anticancer agents” (2012)

What was measured:
Assay type in all cases: functional
DU-145 = test: Cytotoxicity against human DU145 cells assessed as cell growth at 10^-6 M after 48 hrs by SRB assay; conditions: DU-145, 48 h, read-out: Activity
Method in brief: (§1)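 NCI-60 screen: lines kept in RPMI 1640 with 5% FBS, seeded at 5000–40,000 cells/well by doubling time, preincubated 24 h at 37 °C in 5% CO2. Time-zero plates TCA-fixed at drug addition. DMSO stocks diluted in medium, 48 h exposure. Fixation in cold TCA (final 10% adherent, 16% suspension), 0.4% SRB stain, solubilised in 10 mM Tris base, A515. Percent growth computed against control and time-zero.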

HL-60 [1] = test: Cytotoxicity against human HL60 cells assessed as cell growth at 10^-5 M after 48 hrs by SRB assay; conditions: HL-60, 48 h, read-out: Activity
Method in brief: (§2)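 NCI-60 five-dose screen. Cells were grown in RPMI 1640 with 5% FBS and seeded at 5000–40,000 cells/well according to doubling time. They were pre-incubated 24 h at 37 °C in 5% CO₂, and time-zero (Tz) plates were TCA-fixed at drug addition. Five 10-fold dilutions of DMSO stock were applied for 48 h. Read-out was SRB staining, 515 nm absorbance, with percent growth calculated versus Tz and untreated control.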

OVCAR-3 [2] = test: Cytotoxicity against human OVCAR3 cells assessed as cell growth at 10^-8 M after 48 hrs by SRB assay; conditions: OVCAR-3, 48 h, read-out: Activity
OVCAR-8 = test: Cytotoxicity against human OVCAR8 cells assessed as cell growth at 10^-7 M after 48 hrs by SRB assay; conditions: OVCAR-8, 48 h, read-out: Activity
UO-31 = test: Cytotoxicity against human UO31 cells assessed as cell growth at 10^-4 M after 48 hrs by SRB assay; conditions: UO-31, 48 h, read-out: Activity
COLO = test: Cytotoxicity against human COLO […] cells assessed as cell growth at 10^-5 M after 48 hrs by SRB assay; conditions: read-out: Activity; method in brief: as §1
LOX IMVI = test: Cytotoxicity against human LOXIMVI cells assessed as cell growth at 10^-5 M after 48 hrs by SRB assay; conditions: read-out: Activity
[3] = Cytotoxicity against human NCI-ADR-RES cells assessed as cell growth at 10^-7 M after 48 hrs by SRB assay; conditions: read-out: Activity
KM12 = test: Growth inhibition of human KM12 cells after 48 hrs by SRB assay; conditions: KM12, 48 h
Method in brief: (§3)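 Adherent NCI-60 lines grown in RPMI 1640 with 5% FBS, seeded at 5000–40,000 cells/well, and preincubated 24 h at 37 °C, 5% CO2. Compound, stocked in DMSO, given either once at 10^-5 M or at five 10-fold dilutions for 48 h. Cells fixed with cold TCA (final 10%), stained with 0.4% SRB, and read at 515 nm. GI50 taken as 50% reduction in net protein increase versus time-zero and control plates.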

HT-29 = test: Cytotoxicity against human HT-29 cells assessed as cell growth at 10^-5 M after 48 hrs by SRB assay; conditions: HT-29, 48 h, read-out: Activity; method in brief: as §2
OVCAR-3 [4] = test: Growth inhibition of human OVCAR3 cells after 48 hrs by SRB assay; conditions: OVCAR-3, 48 h; method in brief: as §3
MDA-MB-231 [5] = test: Cytotoxicity against human MDA-MB-231 cells assessed as cell growth at 10^-7 M after 48 hrs by SRB assay; conditions: MDA-MB-231, 48 h, read-out: Activity
NCI-H226 = test: Cytotoxicity against human NCI-H226 cells assessed as cell growth at 10^-8 M after 48 hrs by SRB assay; conditions: NCI-H226, 48 h, read-out: Activity
A498 = test: Cytotoxicity against human A498 cells assessed as cell growth at 10^-7 M after 48 hrs by SRB assay; conditions: A498, 48 h, read-out: Activity; method in brief: as §1
UACC-62 [6] = test: Cytotoxicity against human UACC62 cells assessed as cell growth at 10^-7 M after 48 hrs by SRB assay; conditions: UACC-62, 48 h, read-out: Activity
SR = test: Cytotoxicity against human SR cells assessed as cell growth at 10^-6 M after 48 hrs by SRB assay; conditions: read-out: Activity
MDA-MB-231 [7] = test: Cytotoxicity against human MDA-MB-231 cells assessed as cell growth at 10^-6 M after 48 hrs by SRB assay; conditions: MDA-MB-231, 48 h, read-out: Activity
HOP-62 = test: Cytotoxicity against human HOP62 cells assessed as cell growth at 10^-5 M after 48 hrs by SRB assay; conditions: HOP-62, 48 h, read-out: Activity; method in brief: as §2
UACC-62 [8] = test: Cytotoxicity against human UACC62 cells assessed as cell growth at 10^-4 M after 48 hrs by SRB assay; conditions: UACC-62, 48 h, read-out: Activity
786-0 = test: Cytotoxicity against human 786-0 cells assessed as cell growth at 10^-7 M after 48 hrs by SRB assay; conditions: 786-0, 48 h, read-out: Activity; method in brief: as §1
OVCAR-3 [9] = test: Cytotoxicity against human OVCAR3 cells assessed as cell growth at 10^-4 M after 48 hrs by SRB assay; conditions: OVCAR-3, 48 h, read-out: Activity
MCF7 = test: Cytotoxicity against human MCF7 cells assessed as cell growth at 10^-5 M after 48 hrs by SRB assay; conditions: MCF7, 48 h, read-out: Activity
[10] = Cytotoxicity against human NCI-ADR-RES cells assessed as cell growth at 10^-5 M after 48 hrs by SRB assay; conditions: read-out: Activity
HCT-116 = test: Cytotoxicity against human HCT116 cells assessed as cell growth at 10^-4 M after 48 hrs by SRB assay; conditions: HCT-116, 48 h, read-out: Activity; method in brief: as §2
CCRF-CEM = test: Cytotoxicity against human CCRF-CEM cells assessed as cell growth at 10^-4 M after 48 hrs by SRB assay; conditions: read-out: Activity; method in brief: as §1
A549 = test: Cytotoxicity against human A549 cells assessed as cell growth at 10^-5 M after 48 hrs by SRB assay; conditions: A549, 48 h, read-out: Activity; method in brief: as §1
NCI-H322M = test: Cytotoxicity against human NCI-H322M cells assessed as cell growth at 10^-5 M after 48 hrs by SRB assay; conditions: read-out: Activity
SNB-75 = test: Cytotoxicity against human SNB75 cells assessed as cell growth at 10^-8 M after 48 hrs by SRB assay; conditions: SNB-75, 48 h, read-out: Activity
HL-60 [11] = test: Growth inhibition of human HL60 cells after 48 hrs by SRB assay; conditions: HL-60, 48 h
Method in brief: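 Leukemia suspension lines grown in RPMI 1640 with 5% FBS, seeded at 5000–40,000 cells/well, and preincubated 24 h at 37 °C, 5% CO2. Compound, stocked in DMSO, given either once at 10^-5 M or at five 10-fold dilutions for 48 h. Settled cells fixed with 80% TCA (final 16%), stained with SRB, and read at 515 nm. GI50 calculated against time-zero and control growth.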

Compound: COc1ccc(-c2nn3cc(-c4cccc(N)c4)nc3s2)cc1
- growth at 1 µM (DU-145): 93%
- growth at 10 µM (HL-60 [1]): 19%
- growth at 0.01 µM (OVCAR-3 [2]): 102%
- growth at 0.1 µM (OVCAR-8): 107%
- growth at 100 µM (UO-31): -63%
- growth at 10 µM (COLO): 42%
- growth at 10 µM (LOX IMVI): 26%
- growth at 0.1 µM [3]: 96%
- Concentration killing 50% of cells (LC50) (KM12): > 100 µM
- GI50 (KM12): 5.34 µM
- TGI (KM12): 27.5 µM
- growth at 10 µM (HT-29): 27%
- GI50 (OVCAR-3 [4]): 3400 nM
- LC50 (concentration causing 50% net cell kill) (OVCAR-3 [4]): 55.2 µM
- TGI (OVCAR-3 [4]): 15.9 µM
- growth at 0.1 µM (MDA-MB-231 [5]): 81%
- growth at 0.01 µM (NCI-H226): 92%
- growth at 0.1 µM (A498): 79%
- growth at 0.1 µM (UACC-62 [6]): 90%
- growth at 1 µM (SR): 81%
- growth at 1 µM (MDA-MB-231 [7]): 61%
- growth at 10 µM (HOP-62): 15%
- growth at 100 µM (UACC-62 [8]): -41%
- growth at 0.1 µM (786-0): 105%
- growth at 100 µM (OVCAR-3 [9]): -74%
- growth at 10 µM (MCF7): 21%
- growth at 10 µM [10]: 31%
- growth at 100 µM (HCT-116): -91%
- growth at 100 µM (CCRF-CEM): 6%
- growth at 10 µM (A549): 36%
- growth at 10 µM (NCI-H322M): 44%
- growth at 0.01 µM (SNB-75): 70%
- GI50 (HL-60 [11]): 1770 nM
- LC50 (HL-60 [11]): > 100 µM
- TGI (HL-60 [11]): 37.7 µM

Compound: COc1ccc(-c2nn3cc(-c4ccc(O)cc4O)nc3s2)cc1
- growth at 1 µM (DU-145): 91%
- growth at 10 µM (HL-60 [1]): 33%
- growth at 0.01 µM (OVCAR-3 [2]): 102%
- growth at 0.1 µM (OVCAR-8): 98%
- growth at 100 µM (UO-31): -10%
- growth at 10 µM (COLO): 35%
- growth at 10 µM (LOX IMVI): 4%
- growth at 0.1 µM [3]: 99%
- Concentration killing 50% of cells (LC50) (KM12): > 100 µM
- GI50 (KM12): 3.61 µM
- TGI (KM12): > 100 µM
- growth at 10 µM (HT-29): 9%
- GI50 (OVCAR-3 [4]): 2540 nM
- LC50 (concentration causing 50% net cell kill) (OVCAR-3 [4]): > 100 µM
- TGI (OVCAR-3 [4]): 8.48 µM
- growth at 0.1 µM (MDA-MB-231 [5]): 99%
- growth at 0.01 µM (NCI-H226): 94%
- growth at 0.1 µM (A498): 70%
- growth at 0.1 µM (UACC-62 [6]): 95%
- growth at 1 µM (SR): 72%
- growth at 1 µM (MDA-MB-231 [7]): 66%
- growth at 10 µM (HOP-62): -33%
- growth at 100 µM (UACC-62 [8]): -72%
- growth at 0.1 µM (786-0): 99%
- growth at 100 µM (OVCAR-3 [9]): -14%
- growth at 10 µM (MCF7): 3%
- growth at 10 µM [10]: 15%
- growth at 100 µM (HCT-116): -55%
- growth at 100 µM (CCRF-CEM): 8%
- growth at 10 µM (A549): 2%
- growth at 10 µM (NCI-H322M): 23%
- growth at 0.01 µM (SNB-75): 69%
- GI50 (HL-60 [11]): 3860 nM
- LC50 (HL-60 [11]): > 100 µM
- TGI (HL-60 [11]): 37.4 µM
